≈ marks a conversion by molar mass, not a printed value.
Experiments:
[1] = Aqueous solubility of the compound in 0.01 N HCl; type: physicochemical
[2] = Aqueous solubility of the compound in PBS pH 7.4; type: physicochemical
[3] = AUC in Sprague-Dawley rat at 0.5 mg/kg, iv; type: ADME, organism-based; set-up: dose 0.5 mg/kg, route intravenous; conditions: plasma
In short: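 Male Sprague-Dawley rats dosed intravenously at 0.5 mg/kg in 0.5 mL/kg of 100% DMSO; pharmacokinetic parameters derived from plasma exposure.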

LLC-PK1 [4] = assay: Apparent permeability of the compound from basolateral to apical direction in pig LLC-PK1 cells expressing human MDR1; type: ADME, cell-based, Sus scrofa
In short: (§1)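 MDR1-LLC-PK1 pig kidney cells expressing human MDR1; compound at 5 μM with 0.1% BSA; apparent permeability measured apical-to-basolateral and basolateral-to-apical.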

[5] = Aqueous solubility of the compound in SIF pH 6.8; type: physicochemical
LLC-PK1 [6] = assay: Apparent permeability of the compound from apical to basolateral direction in pig LLC-PK1 cells expressing human MDR1; type: ADME, cell-based, Sus scrofa; in short: as §1
Rattus norvegicus [7] = assay: Plasma concentration in formalin-induced Sprague-Dawley rat at 30 mg/kg, po by open-field test; type: ADME, organism-based; set-up: dose 30 mg/kg, route oral; conditions: in vivo
In short: (§2)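 Rats dosed orally 2 h before formalin; plasma sampled right after the formalin test (3 h post-dose) for total drug concentration.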

Rattus norvegicus [8] = assay: Plasma concentration in formalin-induced Sprague-Dawley rat at 3 mg/kg, po by open-field test; type: ADME, organism-based; set-up: dose 3 mg/kg, route oral; conditions: in vivo; in short: as §2
Rattus norvegicus [9] = assay: Plasma concentration in Sprague-Dawley rat at 20 mg/kg, po by open-field test; type: ADME, organism-based; set-up: dose 20 mg/kg, route oral; conditions: in vivo
In short: (§3)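 Naive rats given oral doses of 3–30 mg/kg (n = 8 per dose), timed so recording began at the same post-dose interval as the formalin test; open-field photobeam beam breaks binned every 5 min and totalled; plasma drug measured; one-way ANOVA with Dunnett's versus vehicle.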

Rattus norvegicus [10] = assay: Plasma concentration in Sprague-Dawley rat at 3 mg/kg, po by open-field test; type: ADME, organism-based; set-up: dose 3 mg/kg, route oral; conditions: in vivo; in short: as §3
Rattus norvegicus [11] = assay: Plasma concentration in formalin-induced Sprague-Dawley rat at 20 mg/kg, po by open-field test; type: ADME, organism-based; set-up: dose 20 mg/kg, route oral; conditions: in vivo; in short: as §2
Rattus norvegicus [12] = assay: Plasma concentration in formalin-induced Sprague-Dawley rat at 10 mg/kg, po by open-field test; type: ADME, organism-based; set-up: dose 10 mg/kg, route oral; conditions: in vivo; in short: as §2
Rattus norvegicus [13] = assay: Plasma concentration in Sprague-Dawley rat at 10 mg/kg, po by open-field test; type: ADME, organism-based; set-up: dose 10 mg/kg, route oral; conditions: in vivo; in short: as §3
Rattus norvegicus [14] = assay: Plasma concentration in Sprague-Dawley rat at 30 mg/kg, po by open-field test; type: ADME, organism-based; set-up: dose 30 mg/kg, route oral; conditions: in vivo; in short: as §3
Plasma = assay: Unbound plasma concentration in Sprague-Dawley rat at 3 mg/kg, po; type: ADME, organism-based; set-up: dose 3 mg/kg, route oral; conditions: in vivo
[15] = Oral bioavailability in Sprague-Dawley rat at 2 mg/kg; type: ADME, organism-based; conditions: in vivo
In short: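 Male Sprague-Dawley rats; oral dose 2 mg/kg in 10 mL/kg vehicle (30% hydroxypropyl-β-cyclodextrin pH 2.2 with methanesulfonic acid, or 1% Tween 80/2% HPMC pH 2.2 with HCl), compared with 0.5 mg/kg iv in DMSO.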

| SMILES | solubility [1] | solubility [2] | AUC [3] | Papp (LLC-PK1 [4]) | solubility [5] | Papp (LLC-PK1 [6]) | concentration (Rattus norvegicus [7]) | concentration (Rattus norvegicus [8]) | concentration (Rattus norvegicus [9]) | concentration (Rattus norvegicus [10]) | concentration (Rattus norvegicus [11]) | concentration (Rattus norvegicus [12]) | concentration (Rattus norvegicus [13]) | concentration (Rattus norvegicus [14]) | Cp(f) (Plasma) | bioavailability [15] |
| --- | --- | --- | --- | --- | --- | --- | --- | --- | --- | --- | --- | --- | --- | --- | --- | --- |
| CC(=O)Nc1cccc(Nc2ncnc(N3CCc4ccccc4C3)n2)c1 | 42 µg/mL (≈ 117 µM) | 1 µg/mL (≈ 2.77 µM) | 126 ng·h/mL | 29.3 ×10⁻⁶ cm/s | 31 µg/mL (≈ 86 µM) | 29.3 ×10⁻⁶ cm/s |  |  |  |  |  |  |  |  |  |  |
| CC(=O)Nc1cccc(Nc2ncnc(N3CCC(OCc4ccc(OC(F)(F)F)cc4)CC3)n2)c1C |  |  |  |  |  |  | 4400 nM | 500 nM | 2900 nM | 500 nM | 3200 nM | 1400 nM | 1400 nM | 5400 nM | 14 nM | 67% |
| CC(=O)Nc1cccc(Nc2ncnc(N3CCC(OCc4ccccc4)CC3)n2)c1 | 157 µg/mL (≈ 375 µM) | 15 µg/mL (≈ 35.8 µM) |  | 22.2 ×10⁻⁶ cm/s | 86 µg/mL (≈ 205 µM) | 22.2 ×10⁻⁶ cm/s |  |  |  |  |  |  |  |  |  | 19% |
| CC(=O)Nc1cccc(Nc2ncnc(N3CCC(OCc4ccc(C(F)(F)F)cc4)CC3)n2)c1C |  |  |  |  |  |  |  |  |  |  |  |  |  |  |  | 27% |
| CC(=O)Nc1cccc(Nc2ncnc(N3CCC(Oc4ccccc4)CC3)n2)c1 | > 200 µg/mL | 11 µg/mL (≈ 27.2 µM) |  | 26.1 ×10⁻⁶ cm/s | 110 µg/mL (≈ 272 µM) | 26.1 ×10⁻⁶ cm/s |  |  |  |  |  |  |  |  |  | 52% |

Reference: ChEMBL document CHEMBL1811851, “Identification of a potent, state-dependent inhibitor of Nav1.7 with oral efficacy in the formalin model of persistent pain” (J Med Chem, 2011)
